Shown are actives, neighbours in structure and some others; about 1.2% of the full set was active somewhere.
HNF4A DNA FP – change in binding of human HNF4 alpha to DNA; HNF4a-FITC DNA binding, fluorescence polarization, 1 h; activity change, % at 10 µM; 0.3% of 360,000 active; in the data active = activity change above about 30%, passing the limit was not always enough
TPT1 inh – blocks Candida albicans tRNA 2'-phosphotransferase. recombinant caTPT1, FP RNA substrate dephosphorylation. inhibition, % at 5 µM. 0.81% of 300,000 active. AID 1962;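 active = inhibition above the mean of all tested compounds plus 3 SD, set per screening campaign, cut at about 24% in these data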
Rtt109 Vps75 – C. albicans Rtt109 histone acetyltransferase inhibition. Q5AAJ8. purified Rtt109/Vps75, ThioGlo CoA-SH fluorescence, 4 h. AID 540336. 0.16% of 330,000 active. inhibition, % at 34.9 µM;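 active = inhibition of at least 50% in every replicate; inconclusive = best replicate reaches 50% inhibition but some replicates fall short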
CSN deneddyl inh – blocks human CSN-mediated cullin deneddylation; Purified CSN, SCF-Nedd8-OG deneddylation, fluorescence polarization; inhibition, % at 12.5 µM; 0.38% of 360,000 active; AID 651999;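 active = pattern-corrected inhibition above about 35%, with an unprinted fluorescence ratio check between 0.5 and 1.5, limit read from the data, passing the limit was not always enough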
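Material: purified human Csn5 enzyme expressed in HEK293T cells / Medium: Tris buffer pH 7.5, NaCl, DTT, Tween-20, trehalose, ovalbumin / Compound dosing: 12.5 µM single point / Schedule: 90 min incubation of compound, enzyme and substrate at room temperature / Signal: fluorescence polarization of the substrate / Control set: no-enzyme wells high, enzyme-with-substrate wells low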
TPT1 inh confirm – confirmation of Candida albicans TPT1 inhibitors; AID 2149; inhibition, % at 5 µM; 74% of 2,400 active; recombinant caTPT1, fluorescence polarization, RNase T1 coupled; shares compounds with TPT1 inh;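 active = inhibition above the primary screen limit, the mean inhibition of all tested compounds plus 3 SD, cut at about 25% in these data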
RNase T1 inh – RNase T1 inhibition in TPT1 counter-screen; RNase T1 cleavage, fluorescence polarization, 1536-well; 83% of 2,400 active; inhibition, % at 5 µM; AID 2153; shares compounds with TPT1 inh;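 active = inhibition above the solvent-only control well mean plus 3 SD, limit set per screening run, cut at about 23% in these data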;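 also: inhibitors block cleavage so intact labeled substrate keeps polarization high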
CSN deneddyl val – Csn5 (human) deneddylation inhibition, single-concentration validation. AID 720654. shares compounds with CSN deneddyl inh. inhibition, % at 16.6 µM. Csn5 deneddylation of SCF-Nedd8OG, fluorescence polarization, 90 min. 62% of 540 active; in the data active = inhibition above about 50%
MMP-2 counter – counter-screen for CSN deneddylation inhibitors: human MMP-2 inhibition; shares compounds with CSN deneddyl inh; 33% of 540 active; AID 720655; inhibition, % at 16.6 µM; recombinant MMP-2, FRET substrate fluorescence, 60 min;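 active = corrected plate-normalized z-score of 5 or more, or -5 or less, or inhibition of 15% or more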
Thrombin counter – counter-screen for CSN deneddylation inhibitors: bovine thrombin inhibition; shares compounds with CSN deneddyl inh; bovine thrombin cleavage of Ub4-pepOG, fluorescence polarization; inhibition, % at 16.6 µM; 49% of 540 active; AID 720656;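 active = inhibition at or above a set limit, with a fluorescence interference ratio between 0.5 and a set maximum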
Target sequence (P00735 whole entry, looked up): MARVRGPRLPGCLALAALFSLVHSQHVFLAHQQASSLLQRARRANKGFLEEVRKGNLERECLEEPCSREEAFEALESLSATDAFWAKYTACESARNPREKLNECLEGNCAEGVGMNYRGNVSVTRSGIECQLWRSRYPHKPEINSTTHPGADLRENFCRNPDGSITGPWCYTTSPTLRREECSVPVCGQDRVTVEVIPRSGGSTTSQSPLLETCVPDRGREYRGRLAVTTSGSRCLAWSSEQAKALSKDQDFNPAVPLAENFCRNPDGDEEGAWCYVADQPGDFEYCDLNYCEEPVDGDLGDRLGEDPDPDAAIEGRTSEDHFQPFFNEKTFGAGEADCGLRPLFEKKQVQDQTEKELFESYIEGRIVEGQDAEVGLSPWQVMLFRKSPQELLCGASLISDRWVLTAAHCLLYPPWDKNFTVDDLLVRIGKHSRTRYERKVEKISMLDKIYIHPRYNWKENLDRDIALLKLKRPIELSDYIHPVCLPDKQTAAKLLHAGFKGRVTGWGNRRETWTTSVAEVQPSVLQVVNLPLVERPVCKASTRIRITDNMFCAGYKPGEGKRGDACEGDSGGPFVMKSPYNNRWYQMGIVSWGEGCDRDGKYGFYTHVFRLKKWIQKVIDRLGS
Hits are given with their value; n = inactive; u = inconclusive; x = not tested or not shown; + = active, no number.

SMILES | HNF4A DNA FP | TPT1 inh | Rtt109 Vps75 | CSN deneddyl inh | TPT1 inh confirm | RNase T1 inh | CSN deneddyl val | MMP-2 counter | Thrombin counter
CCc1nc2ccc(C(=O)NCCCN3CCCC3=O)cn2c1N(CC)CCOC | n | x | x | n | x | x | x | x | x
COC(=O)[C@H](CCSC)NC(=O)Cn1cnc2c(OCc3ccccc3)ncnc21 | n | x | n | n | x | x | x | x | x
COc1cc(/C=C2\SC(=S)N(NC(=O)c3ccc(O)cc3)C2=O)ccc1O | 50 | 35 | n | 50 | 39 | 52 | 53 | n | 65
O=C(NCc1ccc(OC(F)(F)F)cc1)c1cccc2c1C(=O)c1ccc(N3CCCCC3)cc1S2(=O)=O | n | x | n | n | x | x | x | x | x
N#C/C(=C\c1ccc(N2CCOCC2)o1)C(=O)NC1CCCCC1 | n | 163 | n | 77 | 177 | 169 | 141 | n | 65
O=C1/C(=C/c2ccc([N+](=O)[O-])cc2)Oc2cc(O)ccc21 | n | x | x | n | x | x | x | x | x
Nc1[nH]c2cc([N+](=O)[O-])ccc2c1-c1ccccn1 | 91.4 | 101.1 | n | 63.9 | 102.3 | 105.5 | n | n | 43.8
COCCNC(=O)c1ccc(N2CC3CC(C2)c2cccc(=O)n2C3)c(NC(=O)c2ccccc2Cl)c1 (centres undefined) | n | x | x | n | x | x | x | x | x
Cc1cccc(C)c1NC(=O)C1c2ccccc2OCC(=O)N1CCCN1CCOCC1 (centres undefined) | n | x | x | n | x | x | x | x | x
COC1=CC(=Cc2c(N)n3nc(CC(=O)N4CCOCC4)sc3nc2=O)C=C(OC)C1=O | 62.4 | 50.0 | n | 88.2 | 131.9 | 130.7 | 94.4 | n | 82.6
O=[N+]([O-])c1cccc(N=Cc2sc3ccccc3c2O)c1 | x | n | x | x | x | x | x | x | x
N#Cc1cc(Sc2ccccn2)c(Sc2ccccn2)cc1C#N | n | n | n | n | x | x | x | x | x
COc1ccc(NC(=O)CSc2nnnn2C2CC3C=CC2C3)cc1 (centres undefined) | n | n | n | n | x | x | x | x | x
CC(C)N1CCc2c(sc(NC(=O)c3ccc(S(=O)(=O)N4CCc5ccccc54)cc3)c2C(N)=O)C1 | 53 | 82 | n | 47 | 84 | 93 | x | n | n
COc1cc(F)ccc1-c1csc(C(NC(C)=O)c2ccc(F)c(F)c2)n1 (centres undefined) | n | x | x | n | x | x | x | x | x
O=C(O)c1cccc(-c2ccc(/C=N/Nc3ccc([N+](=O)[O-])cc3)o2)c1 | n | 124.5 | n | 92.5 | 125.5 | 119.9 | 50.6 | n | n
CN(C)c1cc[n+](CC(=O)c2ccc(-c3ccccc3)cc2)cc1 | n | n | n | n | x | x | x | x | x
O=c1[nH][nH]c2c1[C@H](c1ccc(F)cc1)O[C@H](CCC(F)(F)F)C2 | n | x | x | n | x | x | x | x | x
CCOC(=O)/C(=C/C1=CC(=C/N(C)C)/C(=O)O1)C(C)=O | 65.6 | 124.2 | n | 92.7 | 140.2 | 137.8 | 120.6 | n | 82.0
COc1ccc(/C=C2\C(=O)NC(=S)N2C(=O)c2ccc(C)cc2)cc1 | n | 49.2 | n | 48.1 | 65.5 | 78.2 | n | n | 36.6
CCN1/C(=C2\SC(=S)N(Cc3ccccc3)C2=O)Sc2ccccc21 | n | n | n | n | x | x | x | x | x
CC(=O)NN1C(=O)/C(=C\c2ccc(O)cc2)SC1=S | 82 | 37 | n | 96 | 41 | 48 | n | n | 73
COc1ccc2oc(=O)c(C(=O)NCc3ccccc3)cc2c1 | n | n | n | n | x | x | x | x | x
COc1cc(/C=C2\SC(=S)N(C(Cc3ccccc3)C(=O)O)C2=O)ccc1O (centres undefined) | 35 | 33 | n | 36 | 37 | 49 | 56 | n | 68
CCN(CC)S(=O)(=O)c1cccc(C(=O)N/N=C(\C)c2ccc(O)cc2O)c1 | n | 89 | n | 37 | 140 | 129 | 92 | -27 | 79
SMILES | HNF4A DNA FP | TPT1 inh | Rtt109 Vps75 | CSN deneddyl inh | TPT1 inh confirm | RNase T1 inh | CSN deneddyl val | MMP-2 counter | Thrombin counter
CN(C)c1ccc(/C=C2\CCC/C(=C\c3ccccc3)C2=O)cc1 | n | 104 | n | 73 | 111 | 109 | 91 | n | 36
COc1ccc(OC)c2c(C)c(C)[nH]c12 | n | n | n | n | x | x | x | x | x
CN(C)CCN(C)C1CN(Cc2ccccc2)S(=O)(=O)C1 (centres undefined) | n | x | x | n | x | x | x | x | x
CCOc1ccc(NC(=O)/C(C#N)=C/c2ccc(N3CCCC3)c(C)c2)cc1 | n | 83 | n | 46 | 83 | 89 | 99 | n | 25
CCN1/C(=C/c2ccc3cccc(C)c3[n+]2CC)Sc2ccccc21 | 107.1 | 60.4 | n | 54.1 | 65.6 | 75.6 | n | n | n
CCOC(=O)C1CCCN(C2=NC(=O)/C(=C/c3ccc(N(C)C)cc3)S2)C1 (centres undefined) | n | 127.8 | n | 113.8 | 129.9 | 125.9 | 171.3 | n | n
N#C/C(=C/c1ccc(N2CCCCCC2)o1)c1ccc(Cl)cc1 | n | 158 | n | 78 | 187 | 172 | 188 | -34 | 58
CC(C)(C)n1nc2c(c1NC(=O)c1cc(Cl)ccc1[N+](=O)[O-])CS(=O)(=O)C2 | n | n | n | n | x | x | x | x | x
COc1ccc(N2CCN(C(=O)CNC(=O)Cc3ccc(Cl)cc3)CC2)cc1 | n | n | n | n | x | x | x | x | x
C=CCSC1=N/C(=C\C=C\c2ccco2)C(=O)S1 | n | 29.2 | n | 57.5 | 27.7 | 38.1 | 68.4 | 29.8 | n
CCN1C(=O)[C@@H]2C(C(=O)c3cnccn3)=NN[C@@H]2C1=O | n | n | n | n | x | x | x | x | x
O=C(O)c1ccc(N/N=C/C=C/c2ccc([N+](=O)[O-])o2)cc1 | n | 44.1 | n | 45.5 | 62.7 | 71.7 | n | n | n
NNC(=O)c1cc(C23CC4CC(CC(C4)C2)C3)[nH]n1 | n | n | n | n | x | x | x | x | x
O=C(Cn1cnc2ccccc21)N/N=C/c1ccc([N+](=O)[O-])cc1 | n | n | x | n | x | x | x | x | x
COc1cccc(/C=N/NC(=O)c2c(C)nc3ccc(Br)cn23)c1O | n | 31.1 | n | 44.9 | 43.0 | 46.4 | n | n | n
COc1cc(N2CCCC2)c(OC)cc1/C=C(/C#N)c1ccc(Br)cc1 | n | 103.7 | n | 60.0 | 129.9 | 147.4 | 90.0 | n | 22.1
COc1ccc(CCN(C)C(=O)CNC(=O)Cc2cccc3ccccc23)cc1OC | n | n | n | n | x | x | x | x | x
COc1cc(/C=C2\SC(=S)N(NC(=O)c3cccnc3)C2=O)ccc1O | 52 | 25 | n | 39 | 34 | 42 | 65 | n | 35
